# Data as given in ChEMBL document CHEMBL1125068, “Structure-based, C2 symmetric inhibitors of HIV protease” (J Med Chem, 1990).
# Experiments:
# [1] = biological target: T1, Human immunodeficiency virus type 1 protease (Human immunodeficiency virus 1, UniProt Q72874); assay: Inhibitory activity against recombinant HIV-1 Protease
# [2] = test system: MT4; assay: In vitro inhibitory activity against HIV-1 in MT-4 cells; assay type: functional, cell-based; details: Homo sapiens
# Summary of the method: (§1)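 MT4 cells (1 × 10⁴) were infected with 10 TCID₅₀ HIV-1 3B for 2 h, washed, and grown at 37 °C in inhibitor-containing medium. Viral cytopathic effect and compound toxicity were both scored on day 5 by MTT uptake. IC₅₀ and TC₅₀ came from this read-out.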
# [3] = test system: H9; assay: In vitro inhibitory activity against HIV-1 in H9 cells; assay type: functional, cell-based; details: Homo sapiens
# Summary of the method: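 H9 cells (2 × 10⁴) were infected with 100 TCID₅₀ HIV-1 3B for 2 h, washed, then cultured at 37 °C with inhibitor. Viral replication was read as p24 antigen by ELISA on days 7 and 10, and IC₅₀ was taken from the dose-response. Viability of uninfected cultures was checked by trypan blue exclusion.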
# [4] = biological target: T1, Human immunodeficiency virus type 1 protease; assay: Inhibitory activity against recombinant HIV-1 protease.
# [5] = test system: MT4; assay: In vitro inhibitory cytopathic effect against HIV-1 in MT-4 cells; assay type: functional; details: Homo sapiens, MT4, read-out: TC50; summary of the method: as §1
# [6] = test system: H9; assay: In vitro inhibitory cytopathic effect against HIV-1 in H9 cells; assay type: functional; details: Homo sapiens, H9, read-out: TC50
smiles,measurement,setting,value
CC(=O)N[C@H](C(=O)N[C@@H](Cc1ccccc1)C(O)[C@H](Cc1ccccc1)NC(=O)[C@@H](NC(C)=O)C(C)C)C(C)C,IC50,[1],0.012 µM
CC(C)(C)OC(=O)N[C@@H](Cc1ccccc1)[C@H](O)[C@H](O)[C@H](Cc1ccccc1)NC(=O)OC(C)(C)C,IC50,[1],0.012 µM
CC(C)[C@H](NC(=O)OCc1ccccc1)C(=O)N[C@@H](Cc1ccccc1)[C@@H](O)[C@@H](O)[C@H](Cc1ccccc1)NC(=O)[C@H](NC(=O)OCc1ccccc1)C(C)C,IC50,[2],0.016 µM
same,IC50,[3],0.02 µM
same,IC50,[4],0.00022 µM
same,CC50,[5],> 100 µM
same,CC50,[6],60 µM
CC(C)[C@H](NC(=O)OCc1ccccc1)C(=O)N[C@@H](Cc1ccccc1)[C@H](O)[C@@H](O)[C@H](Cc1ccccc1)NC(=O)[C@H](NC(=O)OCc1ccccc1)C(C)C,IC50,[2],0.15 µM
same,IC50,[3],0.06 µM
same,IC50,[4],0.00038 µM
same,CC50,[5],> 100 µM
same,CC50,[6],> 100 µM
CC(C)[C@H](NC(=O)OCc1ccccc1)C(=O)N[C@@H](Cc1ccccc1)[C@@H](O)[C@H](Cc1ccccc1)NC(=O)[C@H](NC(=O)OCc1ccccc1)C(C)C,IC50,[1],0.003 µM
CC(C)[C@H](NC(=O)OCc1ccccc1)C(=O)N[C@@H](Cc1ccccc1)[C@@H](O)[C@H](O)[C@H](Cc1ccccc1)NC(=O)[C@H](NC(=O)OCc1ccccc1)C(C)C,IC50,[1],0.00022 µM
same,IC50,[2],0.08 µM
same,IC50,[3],0.02 µM
same,CC50,[5],> 100 µM
same,CC50,[6],10 µM
CC(C)C[C@H](NC(=O)OCc1ccccc1)C(=O)N[C@@H](Cc1ccccc1)C(O)[C@H](Cc1ccccc1)NC(=O)[C@@H](CC(C)C)NC(=O)OCc1ccccc1 (some centres undefined),IC50,[1],> 0.1 µM
CC(=O)N[C@H](C(=O)N[C@H](C(=O)N[C@@H](Cc1ccccc1)C(O)[C@H](Cc1ccccc1)NC(=O)[C@H](NC(=O)[C@H](NC(C)=O)C(C)C)C(C)C)C(C)C)C(C)C (some centres undefined),IC50,[1],0.01 µM
CC[C@H](C)[C@H](NC(=O)OCc1ccccc1)C(=O)N[C@@H](Cc1ccccc1)C(O)[C@H](Cc1ccccc1)NC(=O)[C@H](NC(=O)OCc1ccccc1)[C@@H](C)CC (some centres undefined),IC50,[1],0.0049 µM
CC(C)(C)OC(=O)N[C@@H](Cc1ccccc1)[C@@H](O)[C@H](O)[C@H](Cc1ccccc1)NC(=O)OC(C)(C)C,IC50,[1],0.04 µM
CC(C)(C)OC(=O)N[C@@H](Cc1ccccc1)[C@H](O)[C@@H](O)[C@H](Cc1ccccc1)NC(=O)OC(C)(C)C,IC50,[1],0.28 µM
CC(=O)N[C@@H](Cc1ccccc1)C(O)[C@H](Cc1ccccc1)NC(C)=O,IC50,[1],> 10 µM
